High-throughput results as filed in PubChem.
Compounds with a hit are over-represented: about 3.1% of the library has one in this group of screens.
Ecoli rRNA inh – selective bacterial rRNA inhibition in E. coli; E. coli WT GFP vs humanized-ribosome RFP mutants, fluorescence, 24 h; active compounds read low; DMSO median 0, no signal -100; GFP signal change (wild-type ribosome), % (concentration not given with the values); 1.6% of 350,000 active;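 active means significant combined selectivity score with lowered wild-type GFP, culture density cut under 30%, mutant RFP and density less affected; inactive means any of these conditions unmet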
DENV2 CPE rescue – protects cells from dengue virus 2 cytopathic effect. DENV2-infected cells, cytopathic effect rescue, plate reader. CPE inhibition, % at 9.99 µM. 1.7% of 350,000 active. AID 651640; in the data active means CPE inhibition above about 20%, passing the limit was not always enough; inconclusive means no clear call, values can overlap the other calls; tested in BHK-21 cells;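 further: 0% = median of neutral control wells and 100% = median of positive control wells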
miR122 inh – miR-122 inhibition in Huh7 cells; Huh7 miR-122 Renilla luciferase sensor, 48 h; neutral wells = 0, positive control = 100; activation (reporter increase), % at 12.5 µM; 0.3% of 340,000 active;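 active means mean replicate activation score at least 90 and every replicate individually at or above 90; inconclusive means only one of the two criteria met; inactive means neither criterion met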;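 further: higher luciferase means less miR-122 activity so hits act as miR-122 inhibitors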
E-selectin induc – E-selectin induction on HUVECs. HUVEC E-selectin immunofluorescence imaging; normalized: neutral wells 0, TNF-alpha wells 100. activation, % at 7.58 µM. 0.37% of 260,000 active. AID 686992;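 active means mean E-selectin-positive cell signal at least 10% of the positive control, reached in at least 60% of replicates, without over 20% cell loss; inconclusive means no rule given, readout overlaps actives, possibly toxicity-flagged; inactive means the rest, including those meeting only one limit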
Target sequence (P16581 whole entry, looked up): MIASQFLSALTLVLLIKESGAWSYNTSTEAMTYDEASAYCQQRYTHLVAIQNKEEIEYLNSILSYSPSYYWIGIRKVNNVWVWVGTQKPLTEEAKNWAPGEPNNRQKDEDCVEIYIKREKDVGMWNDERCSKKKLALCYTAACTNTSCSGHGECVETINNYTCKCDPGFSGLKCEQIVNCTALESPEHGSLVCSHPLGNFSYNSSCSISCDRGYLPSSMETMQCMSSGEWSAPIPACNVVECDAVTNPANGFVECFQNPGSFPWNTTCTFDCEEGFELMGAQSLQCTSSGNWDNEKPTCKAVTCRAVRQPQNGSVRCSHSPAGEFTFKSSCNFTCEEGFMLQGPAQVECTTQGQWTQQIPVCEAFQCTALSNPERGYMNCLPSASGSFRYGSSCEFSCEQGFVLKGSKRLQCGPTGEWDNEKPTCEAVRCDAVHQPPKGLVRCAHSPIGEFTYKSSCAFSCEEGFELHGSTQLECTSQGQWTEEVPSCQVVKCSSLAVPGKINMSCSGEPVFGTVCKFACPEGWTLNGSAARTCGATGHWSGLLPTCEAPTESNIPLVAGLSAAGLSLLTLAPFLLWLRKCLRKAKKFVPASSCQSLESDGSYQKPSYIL
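Test system – human umbilical vein endothelial cells (HUVEC), E-selectin induction · Input – 3,000 HUVEC seeded per well · Buffer or medium – EGM-2, gelatin · Compound dosing – single-point compound dose · Detection – immunofluorescence imaging · Measure – percent E-selectin-positive cells · Controls – TNF-alpha high, DMSO low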
Cneo AK release – causes C. neoformans cell lysis. adenylate kinase release luminescence, 4 h; normalised: neutral wells 0, clomiphene wells 100. lysis activity, % at 15 µM. 0.2% of 360,000 active. AID 651654;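 active means mean lysis activity across replicates of at least 80%, whatever share of replicates individually reach that level; inactive means mean lysis activity below 80%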
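Assay system: C. neoformans cells. Amount: yeast cell density of 5 × 10^6 cells/mL. Technique: AK luminescence. Buffer or medium: YPD. Times: static 4 h at 37 °C with compound, 1 h detection. Dosing: single-point compound dose. Read-out: lysis from increased AK signal.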
* hit, by the source's call; ? = inconclusive; nt = no result given; [ ] = dose if it differs, or a comment.

SMILES	Ecoli rRNA inh	DENV2 CPE rescue	miR122 inh	E-selectin induc	Cneo AK release
O=C(C[C@@H]1CC[C@H](NC(=O)C2CC2)[C@@H](CO)O1)NCC1CC1	3	1	nt	0	-6
O=c1[nH]c(=S)[nH]cc1Oc1ccc(Cl)cc1Cl	-25*	9	nt	nt	2
CC(=O)N1[C@H](CO)[C@H](c2ccc(-c3cccnc3)cc2)[C@H]1CNC(=O)C1CC1	3	47*	nt	0	nt
Cc1noc(C)c1S(=O)(=O)N(C)C[C@H]1OCCCC[C@H](C)Oc2ccc(NC(=O)Nc3ccc4c(c3)OCO4)cc2C(=O)N([C@@H](C)CO)C[C@@H]1C	-2	3	-8[16.7 µM]	0	10
S=c1[nH]c2cc(Cl)ccc2s1	-26*	0	nt	nt	nt
C[C@H](CO)N1C[C@H](C)[C@@H](CN(C)Cc2ccc(-c3ccccc3)cc2)Oc2ccc(NC(=O)Nc3ccc4c(c3)OCO4)cc2CC1=O	-1	-3	-12[16.7 µM]	nt	-2
CCOC(=O)c1sc(N2C(=O)C(O)=C(C(=O)c3ccco3)C2c2ccc([N+](=O)[O-])cc2)nc1C (centres undefined)	-18*	-3	-6	1	-2
C[C@H](CO)N1C[C@H](C)[C@H](CN(C)C(=O)NC2CCCCC2)Oc2ccc(NS(=O)(=O)c3cn(C)cn3)cc2CC1=O	1	-10	2[16.7 µM]	-7	-2
O=C(NCCCN1CCCC1=O)c1cccc(S(=O)(=O)Nc2ccc(Br)cc2)c1	-38	-1	110*	0	1
O=C(NCc1ccccc1)[C@@H]1[C@@H](CO)[C@@H]2Cn3c(cccc3=O)[C@H]1N2Cc1ccccn1	2	40*	-2[16.7 µM]	0	1
O=C(Nc1ccc(F)cc1)N1CC(=O)N2[C@@H](CO)[C@H](c3ccc(-c4ccc(F)cc4)cc3)[C@@H]2C1	-56	?	nt	0	nt
CCCC(=O)Nc1ccc2c(c1)OC[C@H](C)N(Cc1ccccn1)C[C@H](C)[C@H](OC)CN(C)C2=O	-2	-5	nt	0	113*
COc1ccc(NC(=O)N(C)[C@H]2C[C@H]3c4[nH]c5ccccc5c4CCN3C(=O)[C@H]2CO)cc1	-2	14	-4	0	1
C[C@H](CO)N1C[C@H](C)[C@@H](CN(C)C(=O)C2CCCCC2)Oc2ncc(C#CC3CC3)cc2C1=O	1	nt	26[16.7 µM]	0	nt
Cc1ccc(/C=C2\SC(=S)N(CCCC(=O)Nc3cccc(C(=O)O)c3)C2=O)cc1	6	85*	-11	0	-4
COc1ccc(S(=O)(=O)N(C)C[C@@H]2Oc3ccc(NC(=O)c4ccncc4)cc3C(=O)N([C@@H](C)CO)C[C@@H]2C)cc1	1	16	27[16.7 µM]	37*	5
COc1ccc(/C=C/C(=O)Nc2ccc(-c3nnc4n3CCCCC4)cc2)c(OC)c1	-20*	2	nt	-3	nt
C#CCOCCOCCOCCNc1nc(N2CCN(C(=O)[C@H](CC(N)=O)n3cc(C(N)[C@@H](C)CC)nn3)CC2)nc(N2CCN(C(=O)[C@H](CCCCN)n3cc([C@@H](N)CC(N)=O)nn3)CC2)n1 (some centres undefined)	6	-3	nt	1	-1
CC(=O)Nc1cccc2c1O[C@@H](CN(C)C(=O)NC(C)C)[C@@H](C)CN(C)C2=O	2	nt	nt	nt	nt
CC(C)C1Cc2ccccc2-c2[nH]c(=S)[nH]c(=O)c21 (centres undefined)	nt	72*	-9	10	-1
COc1ccc(-c2csc(NC(=O)c3ccccc3C(=O)O)n2)cc1	-1	2	nt	nt	nt
Cc1ccc(NC(=O)c2ccc(S(=O)(=O)N3CCOCC3)cc2)nc1	nt	nt	216*	nt	1
CO[C@@H]1CN(C)C(=O)c2cc(NS(C)(=O)=O)ccc2OC[C@@H](C)N(Cc2ccccn2)C[C@@H]1C	2	nt	6[16.7 µM]	0	nt
COc1ccccc1CNC(=O)C[C@H]1CC[C@H]2[C@@H](COc3ccc(NC(=O)Nc4ccc(F)c(F)c4)cc3C(=O)N2C)O1	-8	-11	17[16.7 µM]	0	4
CCn1c(=O)c2cc(C(=O)NCC(OC)OC)sc2c2ccccc21	-3	-5	-10	66*	1
SMILES	Ecoli rRNA inh	DENV2 CPE rescue	miR122 inh	E-selectin induc	Cneo AK release
C[C@@H]1CN([C@H](C)CO)C(=O)c2cc(NC(=O)CCC(F)(F)F)ccc2O[C@@H](C)CCCCO[C@H]1CN(C)C(=O)C1CCCCC1	-1	3	-5[16.7 µM]	0	2
CC(=O)N1CCCCN2[C@@H](CO)[C@@H](c3ccc(C#Cc4ccccc4F)cc3)[C@@H]2C1	10	59*	-4[16.7 µM]	1	1
O=C(C[C@H]1CC[C@@H]2[C@H](COC[C@H](O)CN2Cc2nccs2)O1)NCc1ccccc1	-2	?	-1[16.7 µM]	0	2
c1ccc(-n2c(SCc3nc(-c4cccs4)no3)nnc2-c2ccco2)cc1	-22*	7	nt	nt	nt
N#Cc1c(N)nc2c(c1N)CC(=O)N2c1ccccc1-c1ccccc1	nt	nt	-3	nt	3
Cc1ccc(C)c(S(=O)(=O)Nc2cc3c4c(c2)CCC(=O)N4CCC3)c1	5	-1	218*	nt	nt
N#C/C(=N/O)c1nc(-c2ccc(F)cc2)cs1	-41*	-2	nt	1	nt
O=C1C(Oc2ccccc2)C(c2ccc3c(c2)OCO3)N1CCc1ccc(F)cc1 (centres undefined)	22	5	238*	nt	2
Nc1ccc(N=Nc2ccc(O)cc2)c(N)n1	-16*	-10	nt	-1	nt
COc1ccc2c3c([nH]c2c1)[C@@H](CO)N(Cc1nccs1)CC31CCN(Cc2cncnc2)CC1	2	0	nt	0	nt
CC1=NCCN1CCNC(=O)Nc1ccc(C(C)(C)C)cc1	7	24*	-6	nt	0
C[C@@H]1CN([C@@H](C)CO)C(=O)c2cc(-c3ccccc3)cnc2O[C@@H]1CN(C)C(=O)C1CCCCC1	3	12	18[16.7 µM]	0	-4
Cc1cccc(-c2cc(N3CCCN(C)CC3)n3nccc3n2)c1	5	1	-11	69*	5
Cc1ccc([C@H]2C(C(=O)O)=CC[C@@H](c3ccc(C)cc3)N2S(=O)(=O)c2ccccc2C)cc1	-39*	1	9	0	-1
COc1ccc(C#Cc2ccc3c(c2)O[C@H](CN(C)C(C)=O)[C@H](C)CN([C@H](C)CO)S3(=O)=O)cc1	-5	11	-11[16.7 µM]	1	-1
COc1ccc2[nH]cc(CCNC(=S)NCCc3ccccc3)c2c1	-35*	1	2	nt	2
